# Counter-ions that a name gives are not always drawn.
# Legend:
# [1] = target: recombinant NanA of DSM20566 (Streptococcus pneumoniae, UniProt P62575); type: biochemical, S. pneumoniae; conditions: read-out: substrate affinity (Km) of rNanA; substrate 4-MUNANA
# S. pneumoniae DSM14378 [2] = assay: Minimal bactericidal concentration; type: cell-based; conditions: viability reduced by ≥99.9%
# S. pneumoniae BC7326 [3] = assay: Minimal bactericidal concentration; type: cell-based; conditions: viability reduced by ≥99.9%
# [4] = system: pneumococcal NA of strain D39; assay: Lectin-based hemagglutination; type: cell-based, S. pneumoniae; conditions: for Inhibitory concentration (HA assay): minimal NA inhibitory concentration, strain D39
# S. pneumoniae D39 [5] = assay: Biofilm inhibition assay; type: cell-based; conditions: D39, TSB, 24 h
# S. pneumoniae DSM20566 [6] = assay: Biofilm inhibition assay; type: cell-based; conditions: DSM20566, TSB, 24 h
# S. pneumoniae BC57 [7] = assay: Biofilm inhibition assay; type: cell-based; conditions: BC57, TSB, 24 h
# S. pneumoniae PN8828 [8] = assay: Biofilm inhibition assay; type: cell-based; conditions: PN8828, TSB, 24 h
# S. pneumoniae BC7326 [9] = assay: Biofilm inhibition assay; type: cell-based; conditions: BC7326, TSB, 24 h
# S. pneumoniae CF6937 [10] = assay: Minimal bactericidal concentration; type: cell-based; conditions: viability reduced by ≥99.9%
# [11] = system: pneumococcal NA of strain CJ9400; assay: Lectin-based hemagglutination; type: cell-based, S. pneumoniae; conditions: minimal NA inhibitory concentration
# S. pneumoniae D39 [12] = assay: Minimal bactericidal concentration; type: cell-based; conditions: viability reduced by ≥99.9%
# [13] = system: pneumococcal adherence to pulmonary epithelial A549 cells; conditions: DSM20566 and PN8828
# S. pneumoniae DSM14378 [14] = assay: Biofilm inhibition assay; type: cell-based; conditions: DSM14378, TSB, 24 h
# S. pneumoniae DSM20566 [15] = assay: Minimal bactericidal concentration; type: cell-based; conditions: viability reduced by ≥99.9%
# S. pneumoniae CJ9400 [16] = assay: Minimal bactericidal concentration; type: cell-based; conditions: viability reduced by ≥99.9%
# S. pneumoniae CJ9400 [17] = assay: Biofilm inhibition assay; type: cell-based; conditions: CJ9400, TSB, 24 h
# S. pneumoniae CF8919 [18] = assay: Biofilm inhibition assay; type: cell-based; conditions: CF8919, TSB, 24 h
# [19] = system: pneumococcal NA of strain DSM20566; assay: Lectin-based hemagglutination; type: cell-based, S. pneumoniae; conditions: minimal NA inhibitory concentration
# S. pneumoniae [20] = assay: Bactericidal activity, studied pneumococci; type: cell-based; conditions: for concentration up to which no inhibitory or bactericidal activity was exhibited: maximum tested concentration
# S. pneumoniae CF6937 [21] = assay: Biofilm inhibition assay; type: cell-based; conditions: CF6937, TSB, 24 h
# S. pneumoniae BC7326 [22] = assay: Broth microdilution assay; type: cell-based; conditions: Streptococcus pneumoniae, BC7326, 18 h, read-out: 90% minimal inhibitory concentration
# S. pneumoniae PN8828 [23] = assay: Broth microdilution assay; type: cell-based; conditions: Streptococcus pneumoniae, PN8828, 18 h, read-out: 90% minimal inhibitory concentration
# S. pneumoniae D39 [24] = assay: Broth microdilution assay; type: cell-based; conditions: Streptococcus pneumoniae, D39, 18 h, read-out: 90% minimal inhibitory concentration
# pneumococcal NA [25] = target: T1, pneumococcal NA (Streptococcus pneumoniae, UniProt P62575); type: biochemical, S. pneumoniae
# T1 sequence (P62575 54-1006): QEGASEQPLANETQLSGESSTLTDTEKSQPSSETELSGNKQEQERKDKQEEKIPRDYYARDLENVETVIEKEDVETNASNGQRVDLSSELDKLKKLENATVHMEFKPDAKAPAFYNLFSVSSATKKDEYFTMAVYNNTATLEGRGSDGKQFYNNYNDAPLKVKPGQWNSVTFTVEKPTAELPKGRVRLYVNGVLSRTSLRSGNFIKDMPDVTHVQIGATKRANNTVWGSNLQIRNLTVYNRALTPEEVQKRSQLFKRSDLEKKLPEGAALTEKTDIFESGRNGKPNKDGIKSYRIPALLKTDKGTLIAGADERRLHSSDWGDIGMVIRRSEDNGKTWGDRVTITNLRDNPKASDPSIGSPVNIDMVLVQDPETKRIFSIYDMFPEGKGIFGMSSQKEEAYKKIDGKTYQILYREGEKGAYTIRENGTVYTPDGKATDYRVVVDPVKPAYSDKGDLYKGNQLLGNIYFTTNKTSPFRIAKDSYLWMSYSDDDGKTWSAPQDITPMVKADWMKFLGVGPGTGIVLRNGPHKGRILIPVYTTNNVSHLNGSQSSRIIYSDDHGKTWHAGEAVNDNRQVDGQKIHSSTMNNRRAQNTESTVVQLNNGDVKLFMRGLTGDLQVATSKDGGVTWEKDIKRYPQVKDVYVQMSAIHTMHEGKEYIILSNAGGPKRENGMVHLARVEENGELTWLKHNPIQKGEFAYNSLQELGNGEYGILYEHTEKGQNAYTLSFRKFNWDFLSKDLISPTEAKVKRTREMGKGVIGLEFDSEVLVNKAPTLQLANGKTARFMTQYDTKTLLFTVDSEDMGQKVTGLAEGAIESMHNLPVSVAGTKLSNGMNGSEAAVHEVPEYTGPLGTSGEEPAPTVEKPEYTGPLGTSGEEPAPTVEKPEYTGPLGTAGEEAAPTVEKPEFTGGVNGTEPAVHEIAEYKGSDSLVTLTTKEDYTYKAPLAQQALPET
# S. pneumoniae BC57 [26] = assay: Broth microdilution assay; type: cell-based; conditions: Streptococcus pneumoniae, BC57, 18 h, read-out: 90% minimal inhibitory concentration
# S. pneumoniae CF6937 [27] = assay: Broth microdilution assay; type: cell-based; conditions: Streptococcus pneumoniae, CF6937, 18 h, read-out: 90% minimal inhibitory concentration
# S. pneumoniae DSM14378 [28] = assay: Broth microdilution assay; type: cell-based; conditions: Streptococcus pneumoniae, DSM14378, 18 h, read-out: 90% minimal inhibitory concentration
# S. pneumoniae CF8919 [29] = assay: Broth microdilution assay; type: cell-based; conditions: Streptococcus pneumoniae, CF8919, 18 h, read-out: 90% minimal inhibitory concentration
# S. pneumoniae DSM20566 [30] = assay: Broth microdilution assay; type: cell-based; conditions: Streptococcus pneumoniae, DSM20566, 18 h, read-out: 90% minimal inhibitory concentration
# S. pneumoniae CJ9400 [31] = assay: Broth microdilution assay; type: cell-based; conditions: Streptococcus pneumoniae, CJ9400, 18 h, read-out: 90% minimal inhibitory concentration
# S. pneumoniae [32] = assay: Broth microdilution assay; type: cell-based; conditions: Streptococcus pneumoniae, read-out: MIC90 values
# How it was run: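 Pneumococci were pre-grown in BHI with gentle shaking at 37°C for 4–5 h (mid-exponential), adjusted to McFarland 0.5 (1.5 × 10^8 cfu/mL) and diluted 50× in BHI. 50 µL bacteria plus 100 µL of two-fold compound dilutions (top 50 or 200 µM) in BHI were run in duplicate, overnight at 37°C, 5% CO₂. OD620 at 18 h minus 0 h was taken relative to no-compound growth control; MIC90 is 90% turbidity reduction.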
# pneumococcal NA [33] = target: T1, pneumococcal NA; type: biochemical, S. pneumoniae; conditions: precipitated total proteins of all strains
# pneumococcal NA [34] = target: T1, pneumococcal NA; conditions: ref Gut et al., 2011; cited from earlier work
# Sequence of recombinant NanA of DSM20566 (P62575 116-1035 limits assumed): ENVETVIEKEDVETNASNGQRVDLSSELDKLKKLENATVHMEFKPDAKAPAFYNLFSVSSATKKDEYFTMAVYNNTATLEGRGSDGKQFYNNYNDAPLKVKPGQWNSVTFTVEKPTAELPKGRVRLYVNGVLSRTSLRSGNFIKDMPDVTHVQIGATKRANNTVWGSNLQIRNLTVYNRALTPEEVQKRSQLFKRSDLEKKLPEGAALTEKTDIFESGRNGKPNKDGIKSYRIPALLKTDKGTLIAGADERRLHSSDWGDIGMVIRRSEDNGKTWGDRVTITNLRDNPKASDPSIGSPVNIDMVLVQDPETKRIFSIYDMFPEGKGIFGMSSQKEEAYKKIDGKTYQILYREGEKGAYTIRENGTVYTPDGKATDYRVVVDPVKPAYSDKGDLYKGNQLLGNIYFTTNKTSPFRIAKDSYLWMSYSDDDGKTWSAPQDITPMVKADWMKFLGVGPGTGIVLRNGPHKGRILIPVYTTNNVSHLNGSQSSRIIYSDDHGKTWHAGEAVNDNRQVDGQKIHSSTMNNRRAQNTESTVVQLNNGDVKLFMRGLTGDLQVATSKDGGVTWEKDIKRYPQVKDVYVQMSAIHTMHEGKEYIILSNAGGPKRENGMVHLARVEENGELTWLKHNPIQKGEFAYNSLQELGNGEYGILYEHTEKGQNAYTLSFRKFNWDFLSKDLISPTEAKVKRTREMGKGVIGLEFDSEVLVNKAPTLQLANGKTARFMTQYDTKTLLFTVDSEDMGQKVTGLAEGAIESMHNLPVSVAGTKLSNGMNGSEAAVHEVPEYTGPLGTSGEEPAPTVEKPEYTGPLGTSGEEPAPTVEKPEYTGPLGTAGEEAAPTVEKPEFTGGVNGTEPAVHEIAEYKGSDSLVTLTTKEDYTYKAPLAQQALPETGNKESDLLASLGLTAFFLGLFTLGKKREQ
Compound,Bactericidal concentration (S. pneumoniae DSM14378 [2]),Bactericidal concentration (S. pneumoniae BC7326 [3]),Inhibitory concentration (HA assay) [4],90% minimal biofilm inhibitory concentration (S. pneumoniae D39 [5]),90% minimal biofilm inhibitory concentration (S. pneumoniae DSM20566 [6]),90% minimal biofilm inhibitory concentration (S. pneumoniae BC57 [7]),90% minimal biofilm inhibitory concentration (S. pneumoniae PN8828 [8]),90% minimal biofilm inhibitory concentration (S. pneumoniae BC7326 [9]),Bactericidal concentration (S. pneumoniae CF6937 [10]),Inhibitory concentration (HA assay) [11],Bactericidal concentration (S. pneumoniae D39 [12]),90% minimal biofilm inhibitory concentration (S. pneumoniae DSM14378 [14]),Bactericidal concentration (S. pneumoniae DSM20566 [15]),Bactericidal concentration (S. pneumoniae CJ9400 [16]),90% minimal biofilm inhibitory concentration (S. pneumoniae CJ9400 [17]),90% minimal biofilm inhibitory concentration (S. pneumoniae CF8919 [18]),Inhibitory concentration (HA assay) [19],90% minimal biofilm inhibitory concentration (S. pneumoniae CF6937 [21]),MIC (S. pneumoniae BC7326 [22]),MIC (S. pneumoniae PN8828 [23]),other results
"CC(=O)N[C@H]1[C@H]([C@H](O)[C@H](O)CO)O[C@@](Oc2ccc3c(C)cc(=O)oc3c2)(C(=O)O)C[C@@H]1O [4-MUNANA, 2′-(4-methylumbelliferyl)-α-D-N-acetylneuraminic acid sodium salt hydrate]",–,–,–,–,–,–,–,–,–,–,–,–,–,–,–,–,–,–,–,–,Km [1]: 23.6 µM
"CC(=O)N[C@H]1[C@H]([C@H](O)[C@H](O)CO)OC(C(=O)O)=C[C@@H]1O [DANA, 2,3-dehydro-2-deoxy-N-acetylneuraminic acid]",> 50 µM,> 50 µM,> 100 µM,> 50 µM,> 50 µM,> 50 µM,> 50 µM,> 50 µM,> 50 µM,15.4 ± 10.8 µM,> 50 µM,> 50 µM,> 50 µM,> 50 µM,> 50 µM,> 50 µM,45.3 ± 30.6 µM,> 50 µM,–,–,activity in HA assay (in words) ([4]; reference strain D39): no activity; effect on adhesion of pneumococci to A549 cells (in words) [13]: did not reduce pneumococcal adherence; concentration up to which no inhibitory or bactericidal activity was exhibited (S. pneumoniae [20]): > 50 µM
O=C(CCc1ccccc1)C[C@@H]1C[C@@H](c2ccccc2)c2c(cc(/C=C/c3ccccc3)oc2=O)O1 [katsumadain A],> 50 µM,> 50 µM,1.0 ± 0.0 µM,> 50 µM,> 50 µM,> 50 µM,> 50 µM,> 50 µM,> 50 µM,0.7 ± 0.4 µM,> 50 µM,> 50 µM,> 50 µM,> 50 µM,> 50 µM,> 50 µM,3.2 ± 0.0 µM,> 50 µM,> 50 µM,> 50 µM,"MIC (S. pneumoniae D39 [24]): > 50 µM; IC50 (pneumococcal NA [25]; read-out: IC50, CL-based assay, range among the strains): 310 to 1610 nM; MIC (S. pneumoniae BC57 [26]): > 50 µM; effect on adhesion of pneumococci to A549 cells (in words) [13]: did not reduce pneumococcal adherence; MIC (S. pneumoniae CF6937 [27]): > 50 µM; MIC (S. pneumoniae DSM14378 [28]): > 50 µM; MIC (S. pneumoniae CF8919 [29]): > 50 µM; MIC (S. pneumoniae DSM20566 [30]): > 50 µM; MIC (S. pneumoniae CJ9400 [31]): > 50 µM; concentration up to which no inhibitory or bactericidal activity was exhibited (S. pneumoniae [20]): > 50 µM"
CO[C@H]1/C=C/O[C@@]2(C)Oc3c(C)c(O)c4c(O)c(c(/C=N/N5CCN(C)CC5)c(O)c4c3C2=O)NC(=O)/C(C)=C\C=C\[C@H](C)[C@H](O)[C@@H](C)[C@@H](O)[C@@H](C)[C@H](OC(C)=O)[C@@H]1C [rifampicin],0.14 ± 0.06 µM,0.08 ± 0.03 µM,–,0.013 ± 0.002 µM,0.049 ± 0.030 µM,0.012 ± 0.001 µM,0.011 ± 0.007 µM,0.016 ± 0.010 µM,0.05 ± 0.03 µM,–,0.22 ± 0.09 µM,0.014 ± 0.008 µM,1.97 ± 1.23 µM,0.23 ± 0.16 µM,0.003 ± 0.001 µM,0.006 ± 0.004 µM,–,0.020 ± 0.002 µM,0.016 ± 0.005 µM,0.005 ± 0.001 µM,MIC (S. pneumoniae D39 [24]): 0.021 ± 0.002 µM; MIC (S. pneumoniae BC57 [26]): 0.012 ± 0.002 µM; MIC (S. pneumoniae CF6937 [27]): 0.034 ± 0.028 µM; MIC (S. pneumoniae DSM14378 [28]): 0.031 ± 0.023 µM; MIC (S. pneumoniae CF8919 [29]): 0.009 ± 0.001 µM; MIC (S. pneumoniae DSM20566 [30]): 0.041 ± 0.011 µM; MIC90 (S. pneumoniae [32]): 0.01 to 0.04 µM; MIC (S. pneumoniae CJ9400 [31]): 0.032 ± 0.03 µM; factor of reduction of viability of pneumococci (S. pneumoniae [20]; within 18 h): > 1000
CC(=O)N[C@H]1[C@H]([C@H](O)[C@H](O)CO)OC(C(=O)O)=C[C@@H]1N=C(N)N [zanamivir],> 50 µM,> 50 µM,>100 µM,> 50 µM,> 50 µM,> 50 µM,> 50 µM,> 50 µM,> 50 µM,>100 µM,> 50 µM,> 50 µM,> 50 µM,> 50 µM,> 50 µM,> 50 µM,>100 µM,> 50 µM,> 50 µM,> 50 µM,"inhibition of NA activity, FL-based assay (in words) (pneumococcal NA [33]): did not show an effect; MIC (S. pneumoniae D39 [24]): > 50 µM; inhibition of NA activity, CL-based assay (in words) (pneumococcal NA [25]; data not shown): inefficacy; MIC (S. pneumoniae BC57 [26]): > 50 µM; MIC (S. pneumoniae CF6937 [27]): > 50 µM; MIC (S. pneumoniae DSM14378 [28]): > 50 µM; MIC (S. pneumoniae CF8919 [29]): > 50 µM; MIC (S. pneumoniae DSM20566 [30]): > 50 µM; MIC (S. pneumoniae CJ9400 [31]): > 50 µM; inhibitory potency to pneumococcal NA (in words) (pneumococcal NA [34]): weak"

# Reference: paper PMC5730044 (International journal of medical microbiology : IJMM, 2014)
